In publication PMC6527342 (Journal of chemical information and modeling, 2018):

Key:
Type in all cases: cell-based
Conditions in all cases: read-out: MIC of ceftazidime
[1] = tested on: Escherichia coli DH10B cells expressing VIM-2; assay: MIC assay, E. coli DH10B cells expressing VIM-2
[2] = tested on: Escherichia coli DH10B cells expressing NDM-1; assay: MIC assay, E. coli DH10B cells expressing NDM-1
[3] = tested on: Escherichia coli DH10B cells not expressing any MBL; assay: MIC assay, E. coli DH10B control cells not expressing any MBL
How it was run: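 Ceftazidime MIC was measured in complex medium against E. coli DH10B carrying no MBL. This strain served as the control for DH10B expressing NDM-1, IMP-1 or VIM-2.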

[4] = tested on: Escherichia coli DH10B cells expressing IMP-1; assay: MIC assay, E. coli DH10B cells expressing IMP-1

CC(C)(O/N=C(\C(=O)N[C@@H]1C(=O)N2C(C(=O)[O-])=C(C[n+]3ccccc3)CS[C@H]12)c1csc(N)n1)C(=O)O [ceftazidime]
MIC [1]: 32 µg/mL
MIC [2]: 256 µg/mL
MIC [3]: 0.5 µg/mL
MIC [4]: 512 µg/mL
